Results from ChEMBL document CHEMBL1140263, “Structure-based design, synthesis, and study of potent inhibitors of beta-ketoacyl-acyl carrier protein synthase III as potential antimicrobial agents” (J Med Chem, 2005).

Each compound was assayed against T1, Beta-ketoacyl-[acyl-carrier-protein] synthase III (Enterococcus faecalis (strain ATCC 700802 / V583), UniProt Q820T1) (assay: Inhibitory concentration against Enterococcus faecalis beta-Ketoacyl-acyl carrier protein synthase III).
T1 sequence (Q820T1 whole entry): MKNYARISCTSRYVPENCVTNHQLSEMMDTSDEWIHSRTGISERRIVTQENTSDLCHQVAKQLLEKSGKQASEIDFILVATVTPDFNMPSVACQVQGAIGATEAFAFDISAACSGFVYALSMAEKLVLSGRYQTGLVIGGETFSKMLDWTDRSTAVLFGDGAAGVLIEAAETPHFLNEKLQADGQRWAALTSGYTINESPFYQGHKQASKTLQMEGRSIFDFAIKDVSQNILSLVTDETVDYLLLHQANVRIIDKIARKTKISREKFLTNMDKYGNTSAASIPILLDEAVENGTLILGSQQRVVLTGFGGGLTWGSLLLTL
In short: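 Coupled FabD/FabH radiometric assay with His-tagged or tagless FabH expressed in E. coli BL21(DE3). The mix held 100 mM sodium phosphate pH 7.0, 2 mM DTT, 1 mM MgCl₂, 12.5 µM E. coli holo-ACP, 10 nM FabD and 3-5 nM FabH. Malonyl-CoA was added for 1 min, then acetyl-CoA plus [³H]acetyl-CoA, NADH and NADPH for 19 min. TCA-precipitated protein was counted by liquid scintillation; DMSO ≤2% final.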

Row | SMILES | IC50 [µM]
1 | O=C(Nc1ccccc1C(=O)O)c1ccc(-c2ccc(F)c(Cl)c2)c(Oc2ccccc2)c1 | 0.57
2 | CCOc1ccc(-c2ccc(C(=O)Nc3ccccc3C(=O)O)cc2Oc2ccccc2)cc1 | 0.22
3 | O=C(O)c1ccc(-c2ccc(C(=O)Nc3ccccc3C(=O)O)cc2Oc2ccccc2)cc1 | 2.1
4 | O=C(Nc1ccccc1C(=O)O)c1ccc(F)c(Oc2ccccc2)c1 | 3.8
5 | O=C(Nc1ccccc1C(=O)O)c1cccc(Oc2ccc(F)cc2)c1 | 5
6 | O=C(Nc1ncccc1C(=O)O)c1cccc(Oc2ccccc2)c1 | > 1000
7 | O=C(Nc1cccc(O)c1C(=O)O)c1cccc(Oc2ccccc2)c1 | 0.41
8 | Cc1ccc(-c2ccc(C(=O)Nc3ccccc3C(=O)O)cc2Oc2ccccc2)cc1 | 0.16
9 | CCN(CC)S(=O)(=O)c1cc(C(=O)Nc2ccccc2C(=O)O)cc(C)c1Br | 160
10 | O=C(Nc1cccc(F)c1C(=O)O)c1cccc(Oc2ccccc2)c1 | 6
11 | O=C(O)c1cccc(Oc2cccc(C(=O)Nc3ccccc3C(=O)O)c2)c1 | 3.7

The next lines start with the values.

Row | IC50 [µM] | SMILES
12 | 290 | O=C(Nc1cccnc1C(=O)O)c1cccc(Oc2ccccc2)c1
13 | 43 | O=C(Nc1sccc1C(=O)O)c1cccc(Oc2ccccc2)c1
14 | 3.2 | O=C(Nc1ccccc1C(=O)O)c1ccc(N2CCOCC2)c(Oc2ccccc2)c1
15 | 0.11 | O=C(Nc1ccccc1C(=O)O)c1ccc(-c2cccnc2)c(Oc2ccccc2)c1
16 | 0.47 | O=C(Nc1ccccc1C(=O)O)c1ccc(-c2cccc(OC(F)(F)F)c2)c(Oc2ccccc2)c1
17 | 11.4 | CCN(CC)S(=O)(=O)c1cc(C(=O)Nc2ccccc2C(=O)O)ccc1OC
18 | 38 | CC1CN(c2ccc(C(=O)Nc3ccccc3C(=O)O)cc2Oc2ccccc2)CC(C)N1 (stereo not drawn)
19 | 1.2 | O=C(Nc1ccccc1C(=O)O)c1ccc(N2CCSCC2)c(Oc2ccccc2)c1
20 | 4.4 | O=C(O)c1ccc(Oc2cccc(C(=O)Nc3ccccc3C(=O)O)c2)cc1
21 | 2.1 | CCN(CC)S(=O)(=O)c1cc(C(=O)Nc2ccccc2C(=O)O)ccc1OCC1CCCC1
22 | 0.33 | O=C(Nc1ccccc1C(=O)O)c1ccc(-c2ccc(F)c(F)c2)c(Oc2ccccc2)c1
23 | 10 | O=C(Nc1ccccc1C(=O)O)c1cccc(Oc2ccncc2)c1
